High-throughput results as filed in PubChem BioAssay.
FN deposit inh = inhibitors of fibronectin matrix deposition, primary screen, AH1F cells, Alexa488-fibronectin fluorescence, plate reader; AH1F fibroblasts, overnight; inhibition, % at 12.6 µM; actives 0.086% (n = 350,000);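 active means mean inhibition across replicates of 30% or more, regardless of how many single replicates reach that level; inconclusive means mean under 30% yet at least half of replicates reach 30%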
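Material: AH1F fibroblast monolayer depositing Alexa488-labelled fibronectin into matrix | Input: 10000 AH1F cells/well | Medium: DMEM plus 2% serum, read in PBS | Reagent: Alexa488-fibronectin, 24 nM final in well | Compound dosing: One dose per compound, pinned | Schedule: 1 h adhesion, overnight exposure | Measured by: Fluorescence at 485 nm excitation, 525 nm emission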
DENV2 CPE = inhibitors of DENV2 cytopathic effect, primary screen, cell-based, plate reader, single concentration; DENV2-infected cells, cytopathic effect rescue; actives 1.7% (n = 350,000); CPE inhibition, % at 9.99 µM; in the data active means CPE inhibition above about 20%, passing the limit was not always enough; inconclusive means no clear call, values can overlap the other calls; tested in BHK-21 cells
SIRT5 block = SIRT5 desuccinylase inhibitors, primary screen, biochemical, fluorescence imaging, single point, set 5 | NAD-dependent protein deacylase sirtuin-5, mitochondrial (Homo sapiens), Q9NXA8 | Purified SirT5, succinyl-peptide AMC, trypsin-coupled fluorescence | inhibition, % at 15 µM | actives 1.1% (n = 330,000); in the data active means inhibition above about 15%; inconclusive means no clear call, values can overlap the other calls
Target sequence (Q9NXA8 whole entry, looked up): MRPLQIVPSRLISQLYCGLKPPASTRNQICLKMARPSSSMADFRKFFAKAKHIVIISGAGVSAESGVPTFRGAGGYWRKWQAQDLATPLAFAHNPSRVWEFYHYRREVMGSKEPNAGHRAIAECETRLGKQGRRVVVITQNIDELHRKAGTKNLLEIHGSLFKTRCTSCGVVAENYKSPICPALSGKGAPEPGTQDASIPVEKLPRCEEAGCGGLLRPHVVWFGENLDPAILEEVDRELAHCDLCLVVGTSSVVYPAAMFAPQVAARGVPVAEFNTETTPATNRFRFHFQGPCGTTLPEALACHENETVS
FGF22 binding = binders of human FGF22 protein, primary screen, FGF22 synaptogenesis inhibitor project, biophysical, thermal shift, single point; recombinant FGF22 thermal shift, SYPRO orange fluorescence; percent of sucrose octasulfate shift, DMSO zero; Fibroblast growth factor 22 (Homo sapiens), Q9HCT0; actives 1.5% (n = 340,000); AID 651658, 2012; activity (Tm shift, normalised), % at 9.99 µM;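 active means mean Tm shift, scaled 0 neutral to 100 positive control, at about 1.3% or above, every replicate too, limit read from the data; inconclusive means no clear call, values can overlap the other calls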
Target sequence (Q9HCT0 whole entry, looked up): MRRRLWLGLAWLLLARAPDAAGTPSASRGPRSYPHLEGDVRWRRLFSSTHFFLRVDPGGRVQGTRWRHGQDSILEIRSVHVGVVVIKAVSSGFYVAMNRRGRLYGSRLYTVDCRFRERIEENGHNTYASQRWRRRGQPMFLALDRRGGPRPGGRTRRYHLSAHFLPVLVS
Xi reactivation = activators of inactive X chromosome reactivation, primary screen, imaging, XiGFP fibroblasts, GFP high-content imaging, set 2; activation, % at 7.58 µM; actives 0.055% (n = 360,000); XiGFP mouse fibroblasts, % GFP-positive cells imaging, 3 d; cells co-treated with 5-aza-dC sensitizer; scaled so ellipticine positive control = 100%;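 active means mean normalized replicate activation at least 10% and every replicate at or above 10%; inconclusive means only one of the two criteria met; inactive means mean below 10% and not all replicates reach 10%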
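Assay system: SV40-immortalized XiGFP fibroblast cells, line 68-5-11; buffer or medium: DMEM plus 5-aza-dC sensitizer; compound: one concentration, pinned; timing: compounds 3 days, fix/stain 15 min at room temperature; benchmarks: positive control ellipticine, 6 µM final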
ARNT-TACC3 inh = disruptors of ARNT/TACC3 protein interaction, primary screen, biochemical, AlphaScreen, single concentration | Transforming acidic coiled-coil-containing protein 3 (Homo sapiens), Q9Y6A5 | AlphaScreen His-ARNT PAS-B/GST-TACC3 binding, luminescence; TACC3 fragment carries E629A point mutation | inhibition, % at 9.99 µM | actives 0.66% (n = 390,000) | AID 623870, 2012;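 active means mean inhibition of replicates at least 50% and at least half of replicates each reaching 50%; inconclusive means half or more replicates reach 50% but mean below 50%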
Numbers stand for hits; n = inactive; u = inconclusive; x = no result given; ! = not confirmed by another sample. Shown are actives, neighbours in structure and some others; about 3.8% of the full set was active somewhere.

SMILES	FN deposit inh	DENV2 CPE	SIRT5 block	FGF22 binding	Xi reactivation	ARNT-TACC3 inh
COc1ccc(-c2csc3nc[nH]c(=O)c23)cc1	n	n	23	n	n	x
CCCNC(=O)Nc1ccc2c(c1)OC[C@@H](C)N(S(C)(=O)=O)C[C@H](C)[C@@H](OC)CN(C)C2=O	n	n	x	n	n	x
C[C@@H](NC(=O)[C@@H]1[C@@H](CO)[C@@H]2Cn3c(cccc3=O)[C@H]1N2Cc1ccccc1)c1ccccc1	x	n	n	n	n	n
C[C@@H]1CN([C@H](C)CO)C(=O)Cc2cc(NS(=O)(=O)c3cccs3)ccc2O[C@H]1CN(C)Cc1ccc(-c2ccccc2)cc1	n	n	n	n	n	n
O=C(/C=C/c1ccc(OCCCF)cc1)Nc1ccnc(-c2cccnc2)n1	n	n	n	44	n	n
FC(F)(F)c1ccccc1CN1CCCc2nc(-c3ccc(Br)cc3)ccc21	n	42.1	x	n	n	x
CC[C@@]1(C(=O)OC)N[C@H](CN(C)C(=O)NC(C)C)[C@@H]2C(=O)N(Cc3ccccc3)C(=O)[C@@H]21	n	n	n	n	n	n
O=C(NCC[C@H]1CC[C@@H](NS(=O)(=O)c2ccc(F)cc2)[C@H](CO)O1)c1ccc2c(c1)OCO2	n	n	n	n	n	n
C/C=C/c1ccc([C@@H]2[C@H](CO)N(Cc3ccccn3)[C@H]2CNC(C)=O)cc1	n	n	n	n	n	37.2
CN1CCN(C(=O)CCC(=O)O)CC1	n	n	n	n	n	n
Cc1ccc(-c2csc(NC(=O)CCCc3cccs3)n2)cc1	n	x	x	x	n	n
COCCCN1C(=O)C(CC(=O)NC(c2ccccc2)c2ccccc2)CC(C(=O)N(C)C)=C1C (centres undefined)	n	u	n	n	n	x
C[C@H](CO)N1C[C@H](C)[C@@H](CN(C)Cc2ccc(Oc3ccccc3)cc2)Oc2ccc(NC(=O)Nc3cccc4ccccc34)cc2CC1=O	x	n	n	n	n	76.4
Cc1ccc(C(C)C)c(OCC(=O)N/N=C/C2CCCCC2)c1	n	n	n	43	n	n
CCc1ccc(OCCCC(=O)NCc2ccco2)cc1	n	n	n	44	n	n
Cc1ccc(NC2=C(N3CCCCC3)C(=O)c3ccccc3C2=O)cc1	x	x	x	x	x	n
C[C@H](CO)N1C[C@H](C)[C@H](CN(C)C(=O)Nc2ccccc2)Oc2ncc(C3=CCCCC3)cc2C1=O	n	n	n	n	n	n
CCOc1cc(Br)cc(/C=N/NC(=O)c2cccnc2)c1O	n	n	n	n	n	56
C[C@@H]1CCCCO[C@H](CN(C)C(=O)Nc2ccc(C(F)(F)F)cc2)[C@@H](C)CN([C@@H](C)CO)C(=O)c2cc(NC(=O)Nc3ccc(C(F)(F)F)cc3)ccc2O1	n	u	x	n	n	n
O=C(c1ccccc1)N1C[C@@H]2[C@H](c3ccccc31)[C@@H](CO)N2Cc1ccccc1F	x	n	n	n	n	n
C[C@@H]1CCCCO[C@@H](CN(C)C(=O)NC2CCCCC2)[C@@H](C)CN([C@@H](C)CO)C(=O)c2cc(NS(=O)(=O)c3cccs3)ccc2O1	x	n	n	n	n	n
COC(=O)CSc1nnc(CNC(=O)c2ccc(S(=O)(=O)N(C)C)cc2)n1C	n	n	n	43.3	n	n
CCCCN(C(=O)c1ccccc1OCc1ccc(F)cc1)c1c(N)n(CC(C)C)c(=O)[nH]c1=O	n	66.4	n	n	n	n
C[C@H]1CN([C@@H](C)CO)S(=O)(=O)c2ccc(/C=C/c3ccccc3)cc2O[C@H]1CN(C)Cc1ccc(C(=O)O)cc1	x	n	19	n	n	n
COC1=C(Nc2ccc(C)cc2)C(=O)c2ccccc2C1=O	n	u	x	n	n	51
SMILES	FN deposit inh	DENV2 CPE	SIRT5 block	FGF22 binding	Xi reactivation	ARNT-TACC3 inh
COCC(=O)N1[C@H](CO)[C@H](c2ccc(-c3ccccc3)cc2)C12CN(C(C)=O)C2	n	n	n	n	n	x
COCC(=O)N1[C@H](CO)[C@H]2c3ccccc3N(C(=O)c3cccc(OC)c3)C[C@H]21	x	55	n	n	n	n
CCc1cc(CNC(=O)CCc2nnc(CCCc3ccccc3)o2)on1	n	n	20	n	n	n
Cc1ccc(S(=O)(=O)Nc2ccc3c(c2)C(=O)N([C@H](C)CO)C[C@@H](C)[C@H](CN(C)Cc2ccc(-c4ccccc4)cc2)O3)cc1	x	n	18.0	n	n	n
CC(=O)c1cccc(NC(=O)CSc2ccc(-c3ccco3)nn2)c1	n	n	n	n	n	n
C[C@H](O)C#Cc1ccc([C@H]2[C@@H](CO)N3CCCCN(C(=O)Nc4ccccc4)C[C@@H]23)cc1	x	23	n	n	n	n
O=C(O)CSCC(=O)N(Cc1ccccc1)c1nc(-c2ccccc2)c(-c2ccccc2)s1	n	u	17.2	x	n	n
O=C(C[C@@H]1CC[C@H](NS(=O)(=O)c2ccccc2)[C@H](CO)O1)NCc1ccc(Cl)c(Cl)c1	n	n	n	n	n	x
CC1CCCCN1S(=O)(=O)c1ccc(C(=O)Nc2nnc(C3CC3)o2)cc1 (centres undefined)	n	n	n	n	n	46.3
CC(C)C#Cc1ccc([C@H]2[C@H]3CN(C(=O)C4CCCCC4)CC(=O)N3[C@H]2CO)cc1	x	n	n	n	n	x
CC(C)(C)[S@@](=O)N1Cc2cc(C(=O)NCc3ccccc3F)nc(-c3cccc(-c4cncnc4)c3)c2[C@H]1CCO	31.0	x	n	n	n	n
CC(=O)c1ccc(Nc2nc(C(N)C3CCCCC3)cs2)cc1 (centres undefined)	x	n	n	n	n	x
C[C@H](CO)N1C[C@H](C)[C@H](CN(C)CC2CCCCC2)OCCCC[C@H](C)Oc2ccc(NC(=O)C3CCCCC3)cc2C1=O	x	23	n	n	n	n
O=C(c1ccc(F)cc1)N1CC(=O)N2[C@@H](CO)[C@H](c3ccc(-c4ccccc4)cc3)[C@@H]2C1	x	n	n	x	n	x
COCCCNC(=S)NNC(=O)c1ccccn1	n	x	n	n	n	66.6
C[C@@H]1CCCCO[C@@H](CN(C)C(=O)Nc2ccc(F)cc2)[C@H](C)CN([C@H](C)CO)C(=O)c2cc(NC(=O)c3ccncc3)ccc2O1	n	26.8	n	n	n	n
CCC(=O)Nc1ccc2c(c1)OC[C@H](C)N(CC1CCOCC1)C[C@H](C)[C@@H](OC)CN(C)C2=O	n	n	n	n	n	x
CCN1C(=O)CSC1=Nc1ccc(OC)cc1	n	n	n	n	n	n
